Results published in ChEMBL document CHEMBL1131218, “Antineoplastic agents. 379. Synthesis of phenstatin phosphate” (J Med Chem, 1998).
In brackets after ≈: the same amount, converted by molar mass.

Assays:
[1] = tested on: Panel NCI-60 (60 carcinoma cell lines); experiment: The compound was tested for the concentration for 50% growth inhibition of NCI 60 cell line human tumor screen expressed in 10e-8 M; type: functional
How it was run: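 NCI 60-cell-line screen, run in triplicate. Compounds tested in three concentration ranges (top 10⁻⁵, 10⁻⁶ and 10⁻⁷ M), each with five 10-fold dilutions. The mean panel GI50 across lines is reported with SD.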

Bos taurus = organism: Bos taurus; experiment: Percentage inhibition of colchicine binding to tubulin by compound was evaluated; parameters: concentration or dose not given beside the values; details: concentration not given here
[2] = Concentration to inhibit 50% of tubulin polymerization from bovine brain; parameters: species or system Bos taurus
How it was run: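 Purified, electrophoretically homogeneous bovine brain tubulin at 1.0 mg/mL (10 μM) in 0.8 M monosodium glutamate pH 6.6 with 4% (v/v) DMSO and varying drug concentrations. Preincubated 15 min at 30 °C, chilled on ice, then GTP added (0.4 mM final). Assembly started by a jump from 0 to 30 °C and followed by turbidity. IC50 taken from extent of assembly at 20 min. Active compounds run in at least three independent experiments.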

A498 = experiment: The compound was tested for the concentration to inhibit 50% of renal A498 cell lines.; type: functional; details: Homo sapiens
OVCAR = experiment: The compound was tested for the concentration to inhibit 50% of ovarian OVCAR cell lines.; type: functional; details: Homo sapiens
P388 = experiment: The compound was tested for the concentration to inhibit 50% of leukemia P388 cell lines.; type: functional; details: Mus musculus
Tubulin = Tubulin (Bos taurus, UniProt Q6B856+Q862L2+Q862F3); experiment: The compound was tested for the concentration to inhibit 50% of tubulin polymerization.; type: protein assay
How it was run: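 Purified bovine brain tubulin at 1.0 mg/mL (10 μM) in 0.8 M monosodium glutamate pH 6.6 with 4% DMSO. Drug was preincubated with tubulin for 15 min at 30 °C, then chilled. GTP was added to 0.4 mM and assembly started by a jump from 0 to 30 °C, followed by spectrophotometer.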

NCI-H460 = experiment: The compound was tested for the concentration to inhibit 50% lung-NSC NCI-H460 cell lines.; type: functional; details: Homo sapiens
SF-295 = experiment: The compound was tested for the concentration to inhibit 50% of CNS SF-295 cell lines.; type: functional; details: Homo sapiens
SK-MEL-5 = experiment: The compound was tested for the concentration to inhibit 50% of melanoma SK-MEL-5 cell lines.; type: functional; details: Homo sapiens
KM-20L2 = experiment: The compound was tested for the concentration to inhibit 50% of colon KM20L2 cell lines.; type: functional; details: Homo sapiens

## COc1cc(C(=O)c2cc(C)cc(C)c2)cc(OC)c1OC
[1]
  GI50: 3.48 µM
Bos taurus
  inhibition: 7%
[2]
  IC50: 11 µM

## COc1ccc(/C=C\c2cc(OC)c(OC)c(OC)c2)cc1O
Bos taurus
  inhibition: 97%

## COc1ccc(Cc2cc(OC)c(OC)c(OC)c2)cc1
Bos taurus
  inhibition: 56%
[2]
  IC50: 4.4 µM

## COc1cc(C(=O)c2ccc3c(c2)OCO3)cc(OC)c1OC
[1]
  GI50: 2.7 µM
Bos taurus
  inhibition: 0%
[2]
  IC50: 15 µM

## COc1ccc(CCc2cc(OC)c(OC)c(OC)c2)cc1
Bos taurus
  inhibition: 54%
[2]
  IC50: 3.2 µM

## COc1ccc(CCc2cc(OC)c(OC)c(OC)c2)cc1O
Bos taurus
  inhibition: 77%
[2]
  IC50: 2.1 µM

## COc1ccc(C(=O)c2cc(OC)c(OC)c(OC)c2)cc1OP(=O)([O-])O.[Na+]
A498
  GI50: 0.05 µg/mL
OVCAR
  GI50: 0.0025 µg/mL
P388
  GI50: < 0.001 µg/mL
Tubulin
  IC50: 21 µM
NCI-H460
  GI50: 0.035 µg/mL
Bos taurus
  inhibition: 37%
SF-295
  GI50: 0.012 µg/mL
SK-MEL-5
  GI50: 0.0047 µg/mL
KM-20L2
  GI50: 0.27 µg/mL

## COc1cc(OC)cc(C(=O)c2cc(OC)c(OC)c(OC)c2)c1
[1]
  GI50: 0.543 µM
Bos taurus
  inhibition: 58%
[2]
  IC50: 3.6 µM

## COc1cc(C(=O)c2cc(Cl)cc(Cl)c2)cc(OC)c1OC
[1]
  GI50: 5.12 µM
Bos taurus
  inhibition: 1%
[2]
  IC50: 36 µM

## COc1ccc(C(=O)c2cc(OC)c(OC)c(OC)c2)cc1OC(C)=O
Tubulin
  IC50: 3.5 µM
Bos taurus
  inhibition: 71%

## COc1ccc(C(=O)c2cc(OC)c(OC)c(OC)c2)cc1O [PHENSTATIN]
[1]
  GI50: 0.0601 µM
A498
  GI50: 0.38 µg/mL (≈ 1.19 µM)
OVCAR
  GI50: 0.0023 µg/mL (≈ 0.00723 µM)
P388
  GI50: 0.0033 µg/mL (≈ 0.0104 µM)
NCI-H460
  GI50: 0.0057 µg/mL (≈ 0.0179 µM)
Bos taurus
  inhibition: 86%
SF-295
  GI50: 0.052 µg/mL (≈ 0.163 µM)
SK-MEL-5
  GI50: 0.0038 µg/mL (≈ 0.0119 µM)
KM-20L2
  GI50: 0.04 µg/mL (≈ 0.126 µM)
[2]
  IC50: 1 µM

## COc1ccc(C(=O)c2cc(OC)c(OC)c(OC)c2)cc1OC
[1]
  GI50: 5.11 µM
Bos taurus
  inhibition: 1%
[2]
  IC50: 15 µM

## COc1ccc(/C=C\c2cc(OC)c(OC)c(OC)c2)cc1
Tubulin
  IC50: 1.3 µM
Bos taurus
  inhibition: 97%

## COc1cc(C(=O)c2cc(F)cc(F)c2)cc(OC)c1OC
[1]
  GI50: 4.94 µM
Bos taurus
  inhibition: 0%
[2]
  IC50: 39 µM

## COc1ccc(Cc2cc(OC)c(OC)c(OC)c2)cc1O
Bos taurus
  inhibition: 65%
[2]
  IC50: 3.3 µM

## COc1ccc(/C=C\c2cc(OC)c(OC)c(OC)c2)cc1OP(=O)([O-])[O-].[Na+].[Na+] [FOSBRETABULIN DISODIUM]
A498
  GI50: 0.041 µg/mL
OVCAR
  GI50: 0.023 µg/mL
P388
  GI50: 0.0004 µg/mL
Tubulin
  IC50: > 80 µM
NCI-H460
  GI50: 0.029 µg/mL
Bos taurus
  inhibition: 4%
SF-295
  GI50: 0.036 µg/mL
SK-MEL-5
  GI50: 0.041 µg/mL
KM-20L2
  GI50: 0.34 µg/mL
